{"source": "ChEMBL document CHEMBL5696442", "about": "“Discovery of type II inhibitors of TGFβ-activated kinase 1 (TAK1) and mitogen-activated protein kinase kinase kinase kinase 2 (MAP4K2)” (J Med Chem, 2015)", "key": {"[1]": {"target": "Dual specificity tyrosine-phosphorylation-regulated kinase 1B (Homo sapiens) (UniProt Q9Y463)", "assay": "Inhibition of DYRK1B (unknown origin) at 10 uM by Ambit Kinomescan binding assay"}, "[2]": {"target": "Phosphorylase b kinase gamma catalytic chain, skeletal muscle/heart isoform (Homo sapiens) (UniProt Q16816)", "sequence (Q16816 whole entry, looked up, canonical isoform)": "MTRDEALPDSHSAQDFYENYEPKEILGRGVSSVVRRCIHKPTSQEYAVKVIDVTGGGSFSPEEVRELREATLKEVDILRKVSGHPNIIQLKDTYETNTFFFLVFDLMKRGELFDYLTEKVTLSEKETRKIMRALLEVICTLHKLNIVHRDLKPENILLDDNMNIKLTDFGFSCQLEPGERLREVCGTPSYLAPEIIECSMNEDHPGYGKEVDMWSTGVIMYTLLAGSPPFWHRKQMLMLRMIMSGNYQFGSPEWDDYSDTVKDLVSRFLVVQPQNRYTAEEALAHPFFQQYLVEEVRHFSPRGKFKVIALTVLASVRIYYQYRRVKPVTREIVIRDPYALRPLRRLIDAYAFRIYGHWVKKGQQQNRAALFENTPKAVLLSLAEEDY", "assay": "Inhibition of PHKG1 (unknown origin) at 10 uM by Ambit Kinomescan binding assay"}, "[3]": {"target": "T1, Mitogen-activated protein kinase kinase kinase 2 (Homo sapiens) (UniProt Q9Y2U5)", "T1 sequence (whole entry)": "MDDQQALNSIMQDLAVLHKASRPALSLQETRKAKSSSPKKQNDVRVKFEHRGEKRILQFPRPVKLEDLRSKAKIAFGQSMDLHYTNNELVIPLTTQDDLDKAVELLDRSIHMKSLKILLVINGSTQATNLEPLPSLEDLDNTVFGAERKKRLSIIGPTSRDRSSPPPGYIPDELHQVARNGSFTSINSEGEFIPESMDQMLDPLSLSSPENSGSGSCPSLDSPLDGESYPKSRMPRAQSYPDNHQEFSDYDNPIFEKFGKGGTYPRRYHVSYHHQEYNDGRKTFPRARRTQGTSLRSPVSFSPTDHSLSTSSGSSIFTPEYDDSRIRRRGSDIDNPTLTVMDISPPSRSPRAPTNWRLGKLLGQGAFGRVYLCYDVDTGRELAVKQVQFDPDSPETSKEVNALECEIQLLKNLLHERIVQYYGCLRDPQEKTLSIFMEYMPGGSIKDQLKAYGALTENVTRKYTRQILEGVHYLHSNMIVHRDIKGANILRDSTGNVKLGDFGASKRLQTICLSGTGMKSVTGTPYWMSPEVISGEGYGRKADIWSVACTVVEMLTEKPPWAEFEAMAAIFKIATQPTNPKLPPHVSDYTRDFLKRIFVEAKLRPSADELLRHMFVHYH", "assay": "Inhibition of MAP3K2 Lys2 labeling site in human A-375 cells at 0.05 uM by KiNativ Profiling analysis relative to control", "format": "cell-based"}, "[4]": {"target": "Myosin light chain kinase, smooth muscle (Homo sapiens) (UniProt Q15746)", "assay": "Inhibition of smMLCK K1 labeling site in human Huh-7 cells at 10 uM by KiNativ Profiling analysis relative to control", "format": "cell-based"}, "[5]": {"assay": "Inhibition of […] ATP labeling site in human Huh-7 cells at 1 uM by KiNativ Profiling analysis relative to control", "conditions": "condition cancer"}, "[6]": {"target": "T2, Phosphatidylinositol 5-phosphate 4-kinase type-2 gamma (Homo sapiens) (UniProt Q8TBX8)", "T2 sequence (whole entry)": "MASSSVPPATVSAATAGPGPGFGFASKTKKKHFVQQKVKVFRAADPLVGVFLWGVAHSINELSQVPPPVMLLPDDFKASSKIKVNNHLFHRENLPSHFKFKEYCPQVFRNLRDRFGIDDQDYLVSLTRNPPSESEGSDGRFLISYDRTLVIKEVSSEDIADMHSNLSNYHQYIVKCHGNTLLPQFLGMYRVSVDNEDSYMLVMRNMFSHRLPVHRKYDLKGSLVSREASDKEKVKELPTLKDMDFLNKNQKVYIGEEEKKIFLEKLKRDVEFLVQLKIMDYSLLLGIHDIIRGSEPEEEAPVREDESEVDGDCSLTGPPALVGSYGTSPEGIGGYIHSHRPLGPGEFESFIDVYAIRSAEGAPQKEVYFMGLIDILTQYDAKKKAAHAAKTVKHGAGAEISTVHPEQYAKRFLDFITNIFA", "assay": "Inhibition of PIP5K2C ATP labeling site harbouring VKELPTLKDMDFLNK in human Huh-7 cells at 1 uM by KiNativ Profiling analysis relative to control", "format": "cell-based"}, "[7]": {"target": "Citron Rho-interacting kinase (Homo sapiens) (UniProt O14578)", "sequence (O14578 whole entry)": "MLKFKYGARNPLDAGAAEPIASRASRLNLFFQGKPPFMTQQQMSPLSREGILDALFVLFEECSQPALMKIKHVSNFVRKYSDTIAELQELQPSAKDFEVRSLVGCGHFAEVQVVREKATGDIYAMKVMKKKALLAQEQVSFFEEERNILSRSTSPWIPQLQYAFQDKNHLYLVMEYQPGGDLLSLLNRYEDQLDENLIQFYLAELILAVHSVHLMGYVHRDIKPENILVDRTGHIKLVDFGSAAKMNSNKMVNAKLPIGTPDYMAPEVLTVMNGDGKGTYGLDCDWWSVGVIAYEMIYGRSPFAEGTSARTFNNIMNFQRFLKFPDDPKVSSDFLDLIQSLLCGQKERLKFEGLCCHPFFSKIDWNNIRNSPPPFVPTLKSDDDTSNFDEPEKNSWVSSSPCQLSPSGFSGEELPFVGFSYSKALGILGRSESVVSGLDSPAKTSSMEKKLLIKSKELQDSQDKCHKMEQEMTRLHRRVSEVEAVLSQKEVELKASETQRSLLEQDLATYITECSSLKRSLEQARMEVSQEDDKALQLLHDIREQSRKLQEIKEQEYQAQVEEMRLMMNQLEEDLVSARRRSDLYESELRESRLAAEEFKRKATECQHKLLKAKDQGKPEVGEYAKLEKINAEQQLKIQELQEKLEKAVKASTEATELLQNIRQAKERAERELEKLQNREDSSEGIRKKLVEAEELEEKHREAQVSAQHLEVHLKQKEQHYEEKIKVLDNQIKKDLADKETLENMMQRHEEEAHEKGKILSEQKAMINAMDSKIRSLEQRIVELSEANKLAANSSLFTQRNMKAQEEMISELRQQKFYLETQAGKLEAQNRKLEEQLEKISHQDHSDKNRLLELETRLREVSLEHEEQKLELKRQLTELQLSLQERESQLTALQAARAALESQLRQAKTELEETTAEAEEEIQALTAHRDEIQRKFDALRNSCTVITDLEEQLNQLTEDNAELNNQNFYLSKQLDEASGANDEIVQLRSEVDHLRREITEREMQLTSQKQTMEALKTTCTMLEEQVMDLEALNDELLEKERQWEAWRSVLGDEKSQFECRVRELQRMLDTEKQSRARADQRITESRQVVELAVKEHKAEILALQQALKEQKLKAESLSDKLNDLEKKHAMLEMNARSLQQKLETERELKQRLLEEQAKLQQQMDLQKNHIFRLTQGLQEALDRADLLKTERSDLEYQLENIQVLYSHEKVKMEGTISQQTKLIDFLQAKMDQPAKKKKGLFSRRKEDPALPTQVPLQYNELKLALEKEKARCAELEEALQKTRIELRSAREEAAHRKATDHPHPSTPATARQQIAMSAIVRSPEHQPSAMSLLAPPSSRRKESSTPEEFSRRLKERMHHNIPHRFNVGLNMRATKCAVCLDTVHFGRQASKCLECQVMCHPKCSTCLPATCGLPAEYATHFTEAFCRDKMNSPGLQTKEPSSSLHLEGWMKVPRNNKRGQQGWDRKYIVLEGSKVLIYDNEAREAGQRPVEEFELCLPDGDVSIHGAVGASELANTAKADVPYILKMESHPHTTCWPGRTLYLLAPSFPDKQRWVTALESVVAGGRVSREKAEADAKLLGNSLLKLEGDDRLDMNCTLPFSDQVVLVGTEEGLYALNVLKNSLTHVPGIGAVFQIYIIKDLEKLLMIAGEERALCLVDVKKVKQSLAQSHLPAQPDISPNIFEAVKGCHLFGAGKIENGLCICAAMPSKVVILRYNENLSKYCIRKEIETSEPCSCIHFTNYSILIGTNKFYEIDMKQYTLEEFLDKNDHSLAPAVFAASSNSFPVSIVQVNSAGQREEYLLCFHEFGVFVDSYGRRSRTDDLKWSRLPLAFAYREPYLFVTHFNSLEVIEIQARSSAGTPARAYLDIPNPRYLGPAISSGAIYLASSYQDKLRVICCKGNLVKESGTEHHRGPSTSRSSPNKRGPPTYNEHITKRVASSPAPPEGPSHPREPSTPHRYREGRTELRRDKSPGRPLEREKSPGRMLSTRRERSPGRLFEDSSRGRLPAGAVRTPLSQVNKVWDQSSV", "assay": "Inhibition of CIT (unknown origin) at 10 uM by Ambit Kinomescan binding assay relative to control; values are per cent of control"}, "[8]": {"target": "Ribosomal protein S6 kinase alpha-3 (Homo sapiens) (UniProt P51812)", "sequence (P51812 whole entry, the tested form may be a part)": "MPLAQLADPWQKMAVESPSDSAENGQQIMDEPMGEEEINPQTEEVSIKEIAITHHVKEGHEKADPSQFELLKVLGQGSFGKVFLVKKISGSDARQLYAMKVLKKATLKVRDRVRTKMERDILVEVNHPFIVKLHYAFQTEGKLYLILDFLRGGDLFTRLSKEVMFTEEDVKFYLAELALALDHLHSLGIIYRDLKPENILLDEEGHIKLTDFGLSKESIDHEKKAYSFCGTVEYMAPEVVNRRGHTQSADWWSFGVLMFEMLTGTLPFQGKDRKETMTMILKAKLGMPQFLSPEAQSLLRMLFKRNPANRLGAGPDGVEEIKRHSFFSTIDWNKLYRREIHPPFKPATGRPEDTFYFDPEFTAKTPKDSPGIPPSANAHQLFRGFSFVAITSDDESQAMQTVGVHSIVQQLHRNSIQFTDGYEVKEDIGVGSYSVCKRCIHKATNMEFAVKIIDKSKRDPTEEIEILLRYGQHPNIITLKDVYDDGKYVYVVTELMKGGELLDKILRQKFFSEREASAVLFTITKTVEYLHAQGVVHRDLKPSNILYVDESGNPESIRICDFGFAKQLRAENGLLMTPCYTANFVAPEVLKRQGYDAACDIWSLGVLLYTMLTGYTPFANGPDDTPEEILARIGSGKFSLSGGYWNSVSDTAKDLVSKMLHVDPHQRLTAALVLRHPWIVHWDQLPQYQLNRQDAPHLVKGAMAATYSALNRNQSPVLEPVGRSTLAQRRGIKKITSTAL", "assay": "Inhibition of RSK2 domain1 ACT labeling site in human A-375 cells at 5 uM by KiNativ Profiling analysis relative to control", "format": "cell-based", "method_in_brief": "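Live A375 melanoma cells treated with compound at 5 or 0.5 μM, then lysed. Lysate kinases were labeled with a lysine-reactive ATP or ADP-biotin probe. Inhibition was read as protection of labeling sites from the probe.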"}, "[9]": {"target": "Hormonally up-regulated neu tumor-associated kinase (Homo sapiens) (UniProt P57058)", "sequence (P57058 whole entry)": "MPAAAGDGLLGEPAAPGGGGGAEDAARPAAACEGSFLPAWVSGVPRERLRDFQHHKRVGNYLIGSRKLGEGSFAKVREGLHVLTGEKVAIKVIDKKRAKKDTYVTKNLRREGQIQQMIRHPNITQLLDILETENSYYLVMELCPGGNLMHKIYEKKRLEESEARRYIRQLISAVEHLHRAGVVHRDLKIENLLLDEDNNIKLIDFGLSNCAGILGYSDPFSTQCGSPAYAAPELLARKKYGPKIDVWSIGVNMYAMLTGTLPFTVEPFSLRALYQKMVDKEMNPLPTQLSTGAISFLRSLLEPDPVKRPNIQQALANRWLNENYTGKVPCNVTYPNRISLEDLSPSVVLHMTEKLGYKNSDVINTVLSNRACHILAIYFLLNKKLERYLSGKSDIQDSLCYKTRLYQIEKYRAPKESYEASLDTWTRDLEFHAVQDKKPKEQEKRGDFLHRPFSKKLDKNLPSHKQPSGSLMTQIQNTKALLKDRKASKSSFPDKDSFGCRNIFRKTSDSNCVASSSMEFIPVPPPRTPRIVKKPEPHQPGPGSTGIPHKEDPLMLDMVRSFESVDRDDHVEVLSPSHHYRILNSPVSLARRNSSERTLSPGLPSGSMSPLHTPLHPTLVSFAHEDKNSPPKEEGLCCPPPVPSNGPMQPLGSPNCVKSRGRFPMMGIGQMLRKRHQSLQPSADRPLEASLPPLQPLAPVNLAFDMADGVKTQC", "assay": "Inhibition of HUNK (unknown origin) at 1 uM by Ambit Kinomescan binding assay relative to control; values are per cent of control"}, "[10]": {"target": "T3, Dual specificity mitogen-activated protein kinase kinase 4 (Homo sapiens) (UniProt P45985)", "T3 sequence (whole entry)": "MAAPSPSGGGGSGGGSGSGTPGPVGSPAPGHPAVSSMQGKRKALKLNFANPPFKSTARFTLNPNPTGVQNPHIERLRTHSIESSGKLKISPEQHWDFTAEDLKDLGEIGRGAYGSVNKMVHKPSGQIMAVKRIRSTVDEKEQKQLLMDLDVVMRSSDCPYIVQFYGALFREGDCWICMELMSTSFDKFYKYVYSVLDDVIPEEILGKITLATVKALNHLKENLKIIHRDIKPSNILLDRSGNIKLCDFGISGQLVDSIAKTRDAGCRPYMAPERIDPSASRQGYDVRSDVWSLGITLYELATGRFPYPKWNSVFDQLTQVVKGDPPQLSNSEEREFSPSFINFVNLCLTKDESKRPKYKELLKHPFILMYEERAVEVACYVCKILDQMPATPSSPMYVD", "assay": "Inhibition of MAP2K4 ACT labeling site in human Huh-7 cell lysate at 1 uM by KiNativ Profiling analysis relative to control", "format": "subcellular"}, "[11]": {"target": "STE20-like serine/threonine-protein kinase (Homo sapiens) (UniProt Q9H2G2)", "assay": "Inhibition of SLK Lys2 labeling site harbouring DLKAGNILFTLDGDIKLADFGVSAK in human Huh-7 cell lysate at 1 uM by KiNativ Profiling analysis relative to control", "format": "subcellular"}, "[12]": {"target": "Serine/threonine-protein kinase SMG1 (Homo sapiens) (UniProt Q96Q15)", "assay": "Inhibition of SMG1 ATP labeling site in human Huh-7 cell lysate at 1 uM by KiNativ Profiling analysis relative to control", "format": "subcellular"}, "[13]": {"target": "Cyclin-dependent kinase 1 (Homo sapiens) (UniProt P06493)", "sequence (P06493 whole entry, looked up)": "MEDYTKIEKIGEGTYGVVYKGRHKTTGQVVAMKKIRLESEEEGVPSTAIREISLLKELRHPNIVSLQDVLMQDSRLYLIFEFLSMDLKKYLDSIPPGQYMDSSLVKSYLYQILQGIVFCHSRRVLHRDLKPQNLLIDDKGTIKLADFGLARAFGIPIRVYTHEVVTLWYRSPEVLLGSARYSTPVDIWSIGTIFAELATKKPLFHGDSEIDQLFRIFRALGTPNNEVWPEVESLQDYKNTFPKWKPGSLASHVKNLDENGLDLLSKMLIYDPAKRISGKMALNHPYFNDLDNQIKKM", "assay": "Inhibition of CDC2 Lys1 labeling site in human Huh-7 cells at 1 uM by KiNativ Profiling analysis relative to control", "format": "cell-based"}, "[14]": {"target": "Casein kinase I isoform alpha (Homo sapiens) (UniProt P48729)", "sequence (P48729 2-337 limits assumed)": "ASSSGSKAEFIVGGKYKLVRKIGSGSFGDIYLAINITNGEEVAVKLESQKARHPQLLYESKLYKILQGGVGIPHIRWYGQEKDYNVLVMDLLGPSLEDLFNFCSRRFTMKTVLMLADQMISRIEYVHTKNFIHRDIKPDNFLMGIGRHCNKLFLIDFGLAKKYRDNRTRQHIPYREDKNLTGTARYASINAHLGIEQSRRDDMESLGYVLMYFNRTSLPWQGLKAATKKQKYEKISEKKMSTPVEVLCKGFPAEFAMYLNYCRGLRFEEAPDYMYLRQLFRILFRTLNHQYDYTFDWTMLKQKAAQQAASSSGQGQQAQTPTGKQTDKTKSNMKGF", "assay": "Inhibition of CK1a Lys2 labeling site in human Huh-7 cells at 1 uM by KiNativ Profiling analysis relative to control", "format": "cell-based"}, "[15]": {"target": "Serine/threonine-protein kinase 4 (Homo sapiens) (UniProt Q13043)", "sequence (Q13043 whole entry, looked up)": "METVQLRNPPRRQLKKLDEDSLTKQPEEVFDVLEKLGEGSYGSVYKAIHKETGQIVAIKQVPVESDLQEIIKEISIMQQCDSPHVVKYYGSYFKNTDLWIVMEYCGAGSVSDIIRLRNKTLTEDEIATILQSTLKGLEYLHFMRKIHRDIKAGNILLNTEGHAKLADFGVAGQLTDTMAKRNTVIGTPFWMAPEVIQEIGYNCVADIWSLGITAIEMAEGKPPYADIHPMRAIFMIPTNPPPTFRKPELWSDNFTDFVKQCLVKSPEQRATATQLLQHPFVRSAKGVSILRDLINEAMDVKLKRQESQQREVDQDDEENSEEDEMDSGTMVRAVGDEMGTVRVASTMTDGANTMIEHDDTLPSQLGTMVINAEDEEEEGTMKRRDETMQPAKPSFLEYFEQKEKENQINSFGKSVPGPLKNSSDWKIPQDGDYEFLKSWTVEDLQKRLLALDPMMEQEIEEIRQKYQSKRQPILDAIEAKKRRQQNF", "assay": "Inhibition of MST1 Lys2 labeling site harbouring DIKAGNILLNTEGHAK in human Huh-7 cell lysate at 1 uM by KiNativ Profiling analysis relative to control"}}, "note": "The source made the active and inactive calls. The rule behind the calls is not given here.", "data": [{"smiles": "CCN1CCN(Cc2ccc(NC(=O)c3ccc(C)c(Oc4ccnc5[nH]ccc45)c3)cc2C(F)(F)F)CC1", "values": [{"measurement": "inhibition", "setting": "[1]", "result": "inactive"}, {"measurement": "inhibition", "setting": "[2]", "result": "inactive"}, {"measurement": "inhibition", "setting": "[3]", "result": 7.6, "unit": "%"}, {"measurement": "inhibition", "setting": "[4]", "result": -9, "unit": "%"}, {"measurement": "inhibition at 1 µM", "setting": "[5]", "result": -3.2, "unit": "%"}, {"measurement": "inhibition", "setting": "[6]", "result": 2.9, "unit": "%"}, {"measurement": "percent of control", "setting": "[7]", "result": 0.1, "unit": "%"}]}, {"smiles": "CCN1CCN(Cc2ccc(NC(=O)c3ccc(C)c(/C=C/c4cnc5[nH]ccc5c4OC)c3)cc2C(F)(F)F)CC1", "values": [{"measurement": "inhibition", "setting": "[8]", "result": 17.8, "unit": "%"}, {"measurement": "residual activity", "setting": "[9]", "result": 57, "unit": "%"}]}, {"smiles": "CNc1cc(Oc2cc(C(=O)Nc3cc(N4CCN(C)CC4)cc(C(F)(F)F)c3)ccc2C)ncn1", "values": [{"measurement": "inhibition", "setting": "[10]", "result": -2.8, "unit": "%"}, {"measurement": "inhibition", "setting": "[11]", "result": 30.2, "unit": "%"}, {"measurement": "inhibition", "setting": "[12]", "result": 4.2, "unit": "%"}, {"measurement": "inhibition", "setting": "[13]", "result": 8.9, "unit": "%"}, {"measurement": "inhibition", "setting": "[14]", "result": -1.9, "unit": "%"}, {"measurement": "inhibition", "setting": "[15]", "result": 8.2, "unit": "%"}]}]}
